Experimental data as given in ChEMBL document CHEMBL1141385, “Lignans from Dysosma versipellis with inhibitory effects on prostate cancer cell lines” (J Nat Prod, 2007).

Legend:
PC-3 = experiment: Cytotoxicity against androgen-independent human PC3 cells; assay type: cell-based
Method in brief: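 PC-3 (androgen-independent human prostate cancer) cells kept as monolayers in DMEM with 10% FBS, 2 mM L-glutamine, penicillin/streptomycin, 5% CO2. Plated at 3000 cells/well and left to attach overnight. Treated with compounds or DMSO vehicle for 48 h. Viability read by MTS (2–4 h, 37 °C) as absorbance at 490 nm. Run at least three times in triplicate.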

LNCaP = experiment: Cytotoxicity against androgen sensitive human LNCaP cells; assay type: cell-based
Method in brief: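 LNCaP (androgen-sensitive human prostate cancer) cells kept as monolayers in DMEM with 10% FBS, 2 mM L-glutamine, penicillin/streptomycin, 5% CO2. Seeded at 5000 cells/well, attached overnight, then exposed to compounds or DMSO vehicle for 48 h. MTS added for 2–4 h at 37 °C; formazan absorbance read at 490 nm. At least three experiments, each in triplicate.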

SMILES | IC50 (PC-3) | IC50 (LNCaP)
COc1cc([C@@H]2c3cc4c(cc3[C@H](O)[C@H]3COC(=O)[C@H]23)OCO4)cc(OC)c1O | 82 nM | 56 nM
COc1cc([C@@H]2c3cc4c(cc3C[C@H]3COC(=O)[C@@H]32)OCO4)cc(OC)c1O [4'-DEMETHYLDEOXYPODOPHYLLOTOXIN] | 140 nM | 150 nM
COc1cc([C@@H]2c3cc4c(cc3C[C@H]3COC(=O)[C@@H]32)OCO4)cc(OC)c1OC [DESOXYPODOPHYLLOTOXIN] | 32 nM | 30 nM
COc1cc2c(O)c3c(c(-c4ccc5c(c4)OCO5)c2cc1OC)C(=O)OC3 [DIPHYLLIN] | 7200 nM | 11500 nM
COc1cc(O)cc([C@@H](O)[C@@H]2CO[C@@H](c3ccc(O)c(OC)c3)[C@@H]2CO)c1 [DYSOSMAROL] | 16000 nM | 16000 nM
COc1cc([C@@H]2c3cc4c(cc3[C@H](O)[C@H]3COC(=O)[C@H]23)OCO4)cc(OC)c1OC [PODOFILOX] | 34 nM | 31 nM
